In test [1] the target is 72 kDa type IV collagenase (Homo sapiens, UniProt P08253). Briefly: Inhibition of MMP2. The procedure, abridged:
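Gelatinase A enzyme, synthetic substrate and inhibitor dissolved together in 50 mmol/L sodium borate, pH 8.5, and incubated 30 min at 37 °C. 0.03% TNBS then added and incubated a further 20 min. Absorbance read at 450 nm.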

Test [2] in a line: Inhibition of aminopeptidase N. The procedure, abridged: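 Porcine kidney microsomal aminopeptidase, 4 µg/mL final, preincubated 30 min at room temperature with inhibitor. Inhibitor solutions made in assay buffer and adjusted to pH 7.5. Substrate L-Leu-p-nitroanilide in 50 mM PBS, pH 7.2, at 37 °C; hydrolysis followed as absorbance change at 405 nm. IC50 determined.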

The values below come from ChEMBL document CHEMBL1150360, “Design, synthesis, and QSAR studies of novel lysine derives as amino-peptidase N/CD13 inhibitors” (Bioorg Med Chem, 2008).

72 kDa type IV collagenase, sequence (P08253 whole entry): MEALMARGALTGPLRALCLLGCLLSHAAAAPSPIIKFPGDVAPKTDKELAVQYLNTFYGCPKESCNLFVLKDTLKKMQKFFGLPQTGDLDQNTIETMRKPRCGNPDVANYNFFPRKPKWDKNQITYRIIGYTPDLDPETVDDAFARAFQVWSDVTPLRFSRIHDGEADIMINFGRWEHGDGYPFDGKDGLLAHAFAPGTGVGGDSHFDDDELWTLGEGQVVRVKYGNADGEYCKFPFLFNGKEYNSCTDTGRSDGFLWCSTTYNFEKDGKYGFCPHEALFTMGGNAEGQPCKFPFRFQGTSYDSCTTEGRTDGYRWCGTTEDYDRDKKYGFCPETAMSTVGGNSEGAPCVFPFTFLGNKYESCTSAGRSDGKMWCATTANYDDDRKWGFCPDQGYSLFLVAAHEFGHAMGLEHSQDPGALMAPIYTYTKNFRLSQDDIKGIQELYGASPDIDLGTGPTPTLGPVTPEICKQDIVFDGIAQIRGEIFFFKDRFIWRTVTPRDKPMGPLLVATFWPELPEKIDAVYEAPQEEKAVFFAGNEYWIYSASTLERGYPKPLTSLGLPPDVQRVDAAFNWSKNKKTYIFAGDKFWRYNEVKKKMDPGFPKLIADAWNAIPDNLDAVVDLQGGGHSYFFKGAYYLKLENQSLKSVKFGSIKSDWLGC

By IC50 is commonly meant the midpoint of a concentration-inhibition curve. High values mean weaker potency in that assay, low ones greater potency in that assay. The pIC50 is the negative decadic logarithm of the IC50, by convention in mol/L. In turn, `O=C(NCCCC[C@H](NC(=O)c1ccc(Cl)cc1Cl)C(=O)O)OCc1ccccc1` had an IC50 in test [1] of 17.8 µM. In test [2], this compound gave an IC50 of 127 µM and a pIC50 of 3.9.
Consider `O=C(NCCCC[C@H](NC(=O)c1cnccn1)C(=O)O)OCc1ccccc1`, for which it took 2.93 µM to reach half-maximal inhibition in test [1] (IC50). In test [2], this compound yielded an IC50 of 197 µM and a pIC50 of 3.7.
For `O=C(NCCCC[C@H](NC(=O)c1cccc([N+](=O)[O-])c1)C(=O)NO)OCc1ccccc1`, the IC50 in test [1] turned out to be 11.7 µM; in test [2], 95.8 µM. In test [2], this compound came in with a pIC50 of 4.02.
The matching figures for `O=C(NCCCC[C@H](NC(=O)c1ccc(Br)cc1)C(=O)O)OCc1ccccc1`: 13.1 µM, 188 µM and 3.73.
For `O=C(/C=C/c1ccccc1)N[C@@H](CCCCNC(=O)OCc1ccccc1)C(=O)NO`, the IC50 in test [1] is 3.54 µM. For the same compound, in test [2], the IC50 was found to be 570 µM and the pIC50 is given as 3.24.
`O=C(NCCCC[C@H](NC(=O)c1ccc([N+](=O)[O-])cc1)C(=O)NO)OCc1ccccc1` yielded an IC50 in test [1] of 32 µM. In addition, in test [2], the half-inhibitory concentration (IC50) amounted to 108 µM and the pIC50 came out at 3.97.
Consider `O=C(NCCCC[C@H](NC(=O)c1ccncc1)C(=O)O)OCc1ccccc1`, for which the IC50 in test [1] was 8.76 µM; in test [2] it was 292 µM. Besides, in test [2], the pIC50 is listed as 3.54.
The matching figures for `O=C(NCCCC[C@H](NC(=O)c1cccnc1)C(=O)NO)OCc1ccccc1`: 8 µM, 94.3 µM and 4.03.
`O=C(NCCCC[C@H](NC(=O)c1cccs1)C(=O)NO)OCc1ccccc1` returned an IC50 in test [1] of 12.6 µM. In test [2], this compound showed an IC50 of 159 µM and a negative logarithm of the IC50 (pIC50) of 3.8.
The matching figures for `O=C(NCCCC[C@H](NC(=O)c1ccc(Cl)cc1Cl)C(=O)NO)OCc1ccccc1`: 170 µM, 13.2 µM and 4.88.
In the same order, the values of `O=C(NCCCC[C@H](NC(=O)c1cccc([N+](=O)[O-])c1)C(=O)O)OCc1ccccc1` are 7.48 µM, 111 µM and 3.96.
`O=C(NCCCC[C@H](NC(=O)c1cccnc1)C(=O)O)OCc1ccccc1`: the IC50 in test [1] is 3.14 µM. In test [2], this compound gave an IC50 of 167 µM and a pIC50 of 3.78.
The matching figures for `O=C(/C=C/c1ccccc1)N[C@@H](CCCCNC(=O)OCc1ccccc1)C(=O)O`: 50.5 µM, 215 µM and 3.67.
For the compound `O=C(NCCCC[C@H](NC(=O)c1ccco1)C(=O)NO)OCc1ccccc1`, the values for the IC50 in test [1] and in test [2] were 8.08 µM and 159 µM, respectively. The same compound returned a pIC50 in test [2] of 3.8.
`O=C(NCCCC[C@H](NC(=O)c1ccc(Br)cc1)C(=O)NO)OCc1ccccc1`: in test [1], half-maximal inhibition (IC50) was put at 9.94 µM. In test [2], this compound displayed an IC50 of 112 µM and a pIC50 of 3.95.
On to `O=C(NCCCC[C@H](NC(=O)c1ccc([N+](=O)[O-])cc1)C(=O)O)OCc1ccccc1`, for which the results for the IC50 in test [1] and in test [2] were 19.2 µM and 202 µM, respectively. For the same compound, the pIC50 in test [2] is 3.69.
In the same order, the values of `O=C(NCCCC[C@H](NC(=O)c1cccs1)C(=O)O)OCc1ccccc1` are 12.7 µM, 1250 µM and 2.9.
Take `O=C(NCCCC[C@H](NC(=O)c1ccncc1)C(=O)NO)OCc1ccccc1`: half-maximal inhibition in test [1] (IC50) was put at 25.5 µM. Besides, in test [2], the midpoint of inhibition, the IC50, lay at 91.2 µM and the pIC50 was found to be 4.04.
With `O=C(NCCCC[C@H](NC(=O)c1cnccn1)C(=O)NO)OCc1ccccc1`, the figures for the IC50 in test [1] and in test [2] were 14.3 µM and 97 µM, respectively. Besides, the pIC50 in test [2] is 4.01.
For the compound `CC(C)C[C@H](NC(=O)[C@@H](O)[C@H](N)Cc1ccccc1)C(=O)O` [UBENIMEX], the results for the IC50 in test [1] and in test [2] were 22 µM and 15.5 µM, respectively.
With `O=C(NCCCC[C@H](NC(=O)c1ccco1)C(=O)O)OCc1ccccc1`, the values for the IC50 in test [1] and in test [2] were 8.49 µM and 1120 µM, respectively. The compound further gave a pIC50 in test [2] of 2.95.
